In brackets after ≈: the same amount, converted by molar mass. Activity calls are given as the source filed them. The calls are words filed in the database; no cut-off is given here.
Key:
Acinetobacter baumannii = experiment: Antibacterial activity against Acinetobacter baumannii ATCC 19606 after 24 hrs by broth microdilution assay; assay type: functional, organism-based; conditions: ATCC 19606 = CIP 70.34 = JCM 6841
Outline: (§1)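 Twofold serial dilutions in LB broth, inoculated to a final 1 × 10^5 to 3 × 10^5 CFU/mL. Incubation at 37 °C for 24 h. MIC read visually as the lowest concentration giving no turbidity.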

Staphylococcus aureus [1] = experiment: Antibacterial activity against methicillin-resistant Staphylococcus aureus USA300 after 24 hrs by broth microdilution assay; assay type: functional; conditions: USA300, 24 h
Enterococcus faecalis = experiment: Antibacterial activity against Enterococcus faecalis FA2-2 after 24 hrs by broth microdilution assay; assay type: functional; outline: as §1
Salmonella typhimurium = experiment: Antibacterial activity against Salmonella typhimurium ATCC 14028 after 24 hrs by broth microdilution assay; assay type: functional, organism-based; conditions: Salmonella enterica subsp. enterica serovar Typhimurium; outline: as §1
Klebsiella pneumoniae = experiment: Antibacterial activity against Klebsiella pneumoniae ATCC 35657 after 24 hrs by broth microdilution assay; assay type: functional, organism-based; outline: as §1
Bacillus subtilis = experiment: Antibacterial activity against Bacillus subtilis 168 after 24 hrs by broth microdilution assay; assay type: functional; conditions: subsp. subtilis str. 168, 24 h; outline: as §1
Pseudomonas aeruginosa = experiment: Antibacterial activity against Pseudomonas aeruginosa PAO1 after 24 hrs by broth microdilution assay; assay type: functional, organism-based; outline: as §1
Staphylococcus aureus [2] = experiment: Antibacterial activity against Staphylococcus aureus Newman after 24 hrs by broth microdilution assay; assay type: functional; outline: as §1
Escherichia coli = experiment: Antibacterial activity against Escherichia coli MG1655 after 24 hrs by broth microdilution assay; assay type: functional, organism-based; conditions: K-12 substr. MG1655; outline: as §1
Enterococcus faecium = experiment: Antibacterial activity against Enterococcus faecium ATCC 19434 after 24 hrs by broth microdilution assay; assay type: functional; conditions: ATCC 19434, 24 h; outline: as §1
Shigella dysenteriae = experiment: Antibacterial activity against Shigella dysenteriae ATCC 13313 after 24 hrs by broth microdilution assay; assay type: functional, organism-based

Row | SMILES | Activity (Acinetobacter baumannii) | MIC (Staphylococcus aureus [1]) | MIC (Enterococcus faecalis) | Activity (Salmonella typhimurium) | Activity (Klebsiella pneumoniae) | MIC (Bacillus subtilis) | Activity (Pseudomonas aeruginosa) | MIC (Staphylococcus aureus [2]) | Activity (Escherichia coli) | MIC (Enterococcus faecium) | Activity (Shigella dysenteriae)
1 | CCCCCCc1c(O)ccc2c1O[C@]1(NC(=O)C(Cl)=C1Cl)C2=O | inactive | 16 µg/mL (≈ 43.2 µM) | > 32 µg/mL | inactive | inactive | 8 µg/mL (≈ 21.6 µM) | inactive | 8 µg/mL (≈ 21.6 µM) | inactive | 32 µg/mL (≈ 86.4 µM) | inactive
2 | CC(C)CCCc1c(O)ccc2c1O[C@@]1(C=C(Cl)C(=O)N1)C2=O | inactive | > 32 µg/mL | > 32 µg/mL | inactive | inactive | > 32 µg/mL | inactive | > 32 µg/mL | inactive | > 32 µg/mL | inactive
3 | CC[C@H](C)CCCc1c(O)ccc(C(=O)c2cc(Cl)c(Cl)[nH]2)c1O | inactive | 2 µg/mL (≈ 5.4 µM) | 8 µg/mL (≈ 21.6 µM) | inactive | inactive | 0.5 µg/mL (≈ 1.35 µM) | inactive | 1 µg/mL (≈ 2.7 µM) | inactive | 2 µg/mL (≈ 5.4 µM) | inactive
4 | CC(C)CCCc1c(O)ccc2c1O[C@]1(C2=O)C(Cl)=C(Cl)C(=O)N1C [ARMENIASPIROLE B] | inactive | 2 µg/mL (≈ 5.2 µM) | 32 µg/mL (≈ 83.3 µM) | inactive | inactive | 4 µg/mL (≈ 10.4 µM) | inactive | 0.5 µg/mL (≈ 1.3 µM) | inactive | > 32 µg/mL | inactive
5 | CC(C)CCCc1c(O)ccc(C(=O)c2cc(Cl)c(Cl)[nH]2)c1O | inactive | 1 µg/mL (≈ 2.81 µM) | 8 µg/mL (≈ 22.5 µM) | inactive | inactive | 0.5 µg/mL (≈ 1.4 µM) | inactive | 1 µg/mL (≈ 2.81 µM) | inactive | 2 µg/mL (≈ 5.61 µM) | inactive
6 | CCCCCCc1c(O)ccc2c1O[C@]1(C2=O)C(Cl)=C(Cl)C(=O)N1C [ARMENIASPIROLE A] | inactive | 0.5 µg/mL (≈ 1.3 µM) | 16 µg/mL (≈ 41.6 µM) | inactive | inactive | 2 µg/mL (≈ 5.2 µM) | inactive | 0.5 µg/mL (≈ 1.3 µM) | inactive | > 32 µg/mL | inactive
7 | CN[C@H](CC(C)C)C(=O)N[C@H]1C(=O)N[C@@H](CC(N)=O)C(=O)N[C@H]2C(=O)N[C@H]3C(=O)N[C@H](C(=O)N[C@H](C(=O)O)c4cc(O)cc(O)c4-c4cc3ccc4O)[C@H](O)c3ccc(c(Cl)c3)Oc3cc2cc(c3O[C@@H]2O[C@H](CO)[C@@H](O)[C@H](O)[C@H]2O[C@H]2C[C@](C)(N)[C@H](O)[C@H](C)O2)Oc2ccc(cc2Cl)[C@H]1O [VANCOMYCIN] |  |  | 2 µg/mL (≈ 1.38 µM) |  |  | 0.25 µg/mL (≈ 0.173 µM) |  |  |  |  | 
8 | CCCCCCc1c(O)ccc2c1O[C@@]1(C=C(Cl)C(=O)N1C)C2=O | inactive | 8 µg/mL (≈ 22.9 µM) | > 32 µg/mL | inactive | inactive | 8 µg/mL (≈ 22.9 µM) | inactive | 4 µg/mL (≈ 11.4 µM) | inactive | > 32 µg/mL | inactive
9 | CC[C@H](C)CCCc1c(O)ccc2c1O[C@]1(NC(=O)C(Cl)=C1Cl)C2=O | inactive | 8 µg/mL (≈ 20.8 µM) | 32 µg/mL (≈ 83.3 µM) | inactive | inactive | 8 µg/mL (≈ 20.8 µM) | inactive | 8 µg/mL (≈ 20.8 µM) | inactive | 32 µg/mL (≈ 83.3 µM) | inactive
10 | CCCCCCc1c(O)ccc2c1O[C@@]1(C=C(Cl)C(=O)N1)C2=O | inactive | > 32 µg/mL | > 32 µg/mL | inactive | inactive | > 32 µg/mL | inactive | > 32 µg/mL | inactive | > 32 µg/mL | inactive
11 | CC(C)CCCc1c(O)ccc2c1O[C@@]1(C=C(Cl)C(=O)N1C)C2=O | inactive | 16 µg/mL (≈ 45.7 µM) | > 32 µg/mL | inactive | inactive | 16 µg/mL (≈ 45.7 µM) | inactive | 4 µg/mL (≈ 11.4 µM) | inactive | > 32 µg/mL | inactive
12 | CC[C@H](C)CCCc1c(O)ccc2c1O[C@@]1(C=C(Cl)C(=O)N1C)C2=O | inactive | 8 µg/mL (≈ 22 µM) | > 32 µg/mL | inactive | inactive | 8 µg/mL (≈ 22 µM) | inactive | 2 µg/mL (≈ 5.5 µM) | inactive | > 32 µg/mL | inactive
13 | CC[C@H](C)CCCc1c(O)ccc2c1O[C@@]1(C=C(Cl)C(=O)N1)C2=O | inactive | > 32 µg/mL | > 32 µg/mL | inactive | inactive | 16 µg/mL (≈ 45.7 µM) | inactive | > 32 µg/mL | inactive | > 32 µg/mL | inactive
14 | CCCCCCc1c(O)ccc(C(=O)c2cc(Cl)c(Cl)[nH]2)c1O | inactive | 1 µg/mL (≈ 2.81 µM) | 2 µg/mL (≈ 5.61 µM) | inactive | inactive | 0.5 µg/mL (≈ 1.4 µM) | inactive | 1 µg/mL (≈ 2.81 µM) | inactive | 2 µg/mL (≈ 5.61 µM) | inactive
15 | CC[C@H](C)CCCc1c(O)ccc2c1O[C@]1(C2=O)C(Cl)=C(Cl)C(=O)N1C [ARMENIASPIROLE C] | inactive | 0.5 µg/mL (≈ 1.26 µM) | > 32 µg/mL | inactive | inactive | 2 µg/mL (≈ 5.02 µM) | inactive | 0.5 µg/mL (≈ 1.26 µM) | inactive | > 32 µg/mL | inactive
16 | CC(C)CCCc1c(O)ccc2c1O[C@]1(NC(=O)C(Cl)=C1Cl)C2=O | inactive | 16 µg/mL (≈ 43.2 µM) | > 32 µg/mL | inactive | inactive | 16 µg/mL (≈ 43.2 µM) | inactive | 8 µg/mL (≈ 21.6 µM) | inactive | > 32 µg/mL | inactive

From ChEMBL document CHEMBL4330171, “Characterization of the Biosynthetic Gene Cluster for the Antibiotic Armeniaspirols in Streptomyces armeniacus” (2019)
